Assay results: ChEMBL document CHEMBL4184341, “Structure-Based Design of Inhibitors with Improved Selectivity for Steroidogenic Cytochrome P450 17A1 over Cytochrome P450 21A2” (J Med Chem, 2018)

Legend:
[1] = species on record: Homo sapiens; test: Selectivity ratio of IC50 for C-terminal His-tagged recombinant human CYP21A2deltaH mutant to IC50 for C-terminal His-tagged recombinant human CYP17A1delta19H mutant
[2] = molecular target: Steroid 21-hydroxylase (Homo sapiens, UniProt P08686); test: Inhibition of C-terminal His-tagged recombinant human CYP21A2deltaH mutant expressed in Escherichia coli DH5alpha assessed as decrease in progesterone hydroxylation preincubated for 3 mins followed by NADPH addition measured after 8 mins in presence of cytochrome p450 reductase by LC-MS/MS method
[3] = molecular target: T1, Steroid 17-alpha-hydroxylase/17,20 lyase (Homo sapiens, UniProt P05093); test: Inhibition of C-terminal His-tagged recombinant human CYP17A1delta19H mutant expressed in Escherichia coli DH5alpha assessed as decrease in progesterone hydroxylation preincubated for 3 mins followed by NADPH addition measured after 10 mins in presence of cytochrome p450 reductase by LC-MS/MS method
Method in brief: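 Purified human CYP17A1 (20 pmol) was preincubated with full-length human CPR (80 pmol) for 20 min at rt. […] After 3 min at 37 °C, 1 mM NADPH was added and the reaction ran 10 min before a TCA stop. The 17α-hydroxy product was read by LC-MS/MS.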

[4] = molecular target: T1, Steroid 17-alpha-hydroxylase/17,20 lyase; test: Inhibition of C-terminal His-tagged recombinant human CYP17A1delta19H mutant expressed in Escherichia coli JM109 cells assessed as decrease in progesterone hydroxylation in presence of cytochrome P450 reductase […]

T1 sequence (P05093 whole entry, looked up): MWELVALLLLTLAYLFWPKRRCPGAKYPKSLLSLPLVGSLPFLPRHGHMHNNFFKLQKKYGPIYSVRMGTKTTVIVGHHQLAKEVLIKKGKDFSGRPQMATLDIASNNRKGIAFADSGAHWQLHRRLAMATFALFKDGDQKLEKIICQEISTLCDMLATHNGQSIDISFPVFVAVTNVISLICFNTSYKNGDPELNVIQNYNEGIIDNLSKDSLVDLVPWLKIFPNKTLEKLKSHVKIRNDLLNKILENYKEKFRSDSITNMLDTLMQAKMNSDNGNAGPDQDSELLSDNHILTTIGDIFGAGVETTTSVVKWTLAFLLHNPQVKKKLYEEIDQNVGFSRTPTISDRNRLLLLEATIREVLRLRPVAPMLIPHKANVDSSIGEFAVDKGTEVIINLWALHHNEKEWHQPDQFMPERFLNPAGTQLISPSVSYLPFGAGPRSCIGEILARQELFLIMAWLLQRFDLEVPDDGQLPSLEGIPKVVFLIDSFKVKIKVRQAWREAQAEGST
Chain of Steroid 21-hydroxylase (P08686 whole entry, looked up, stated change not applied): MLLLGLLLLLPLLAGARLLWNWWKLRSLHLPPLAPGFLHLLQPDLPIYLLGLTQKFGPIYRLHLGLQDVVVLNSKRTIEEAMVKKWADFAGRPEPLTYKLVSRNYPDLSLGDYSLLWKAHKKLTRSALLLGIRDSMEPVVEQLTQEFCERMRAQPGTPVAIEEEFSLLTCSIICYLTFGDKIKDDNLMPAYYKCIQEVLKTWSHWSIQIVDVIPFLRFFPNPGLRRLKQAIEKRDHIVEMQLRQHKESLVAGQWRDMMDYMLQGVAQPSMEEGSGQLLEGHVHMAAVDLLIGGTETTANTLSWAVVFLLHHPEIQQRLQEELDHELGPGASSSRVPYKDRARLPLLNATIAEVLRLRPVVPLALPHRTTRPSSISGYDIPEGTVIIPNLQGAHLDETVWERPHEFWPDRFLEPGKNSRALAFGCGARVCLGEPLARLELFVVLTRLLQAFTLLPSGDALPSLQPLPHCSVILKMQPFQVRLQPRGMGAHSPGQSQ

| IC50 [4] [nM] | Compound | Ratio IC50 [1] | IC50 [2] [nM] | IC50 [3] [nM] |
| --- | --- | --- | --- | --- |
| – | C[C@]12CC[C@H](O)C[C@@H]1NC(=O)C[C@@H]1[C@@H]2CC[C@]2(C)C(c3cccnc3)=CC[C@@H]12 | 16 | 3600 | 230 |
| – | C[C@]12CC[C@H](O)CC1=C(C#N)C[C@@H]1[C@@H]2CC[C@]2(C)C(c3cccnc3)=CC[C@@H]12 | – | – | 15.5 |
| – | C[C@]12CC[C@H](O)CC1=C(C(N)=O)C[C@@H]1[C@@H]2CC[C@]2(C)C(c3cccnc3)=CC[C@@H]12 | 29 | 673 | 22.8 |
| – | C[C@]12CC[C@H](O)C[C@@H]1C(=O)C[C@@H]1[C@@H]2CC[C@]2(C)C(c3cccnc3)=CC[C@@H]12 | 35 | 440 | 12.4 |
| 9.4 to 92 | C[C@]12CC[C@H](O)CC1=CC[C@@H]1[C@@H]2CC[C@]2(C)C(c3cccnc3)=CC[C@@H]12 [ABIRATERONE] | – | – | 4.94 |
| – | C[C@]12CCC(=O)C=C1CC[C@@H]1[C@@H]2CC[C@]2(C)C(c3cccnc3)=CC[C@@H]12 | – | 0.7 | 6.13 |
| – | C[C@]12CC[C@H](O)C[C@@H]1[C@@H](O)C[C@@H]1[C@@H]2CC[C@]2(C)C(c3cccnc3)=CC[C@@H]12 | 33 | 234 | 7.2 |
| – | C[C@]12CC[C@H](O)CC1=CC[C@@H]1[C@@H]2CC[C@]2(C)C(n3cnc4ccccc43)=CC[C@@H]12 [GALETERONE] | – | – | 28.1 |
| – | C[C@]12CC[C@H](O)CC1=CC[C@@H]1[C@@H]2CC[C@]2(C)C(c3ccccc3)=CC[C@@H]12 | – | ≥ 700 | > 20000 |
